# The full list was thinned out, with hits kept by preference.
# RORA inh = blocks the human nuclear receptor RORA; CHO-K1 Gal4-RORA LBD luciferase reporter, luminescence; actives 0.43% (n = 65,000); P35398; inhibition, % at 10 µM;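 active means inhibition above the mean of all tested compounds plus 3 SD, cut at about 52% in these data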;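 further: 0% = RORA-transfected cells with DMSO and 100% = mock-transfected cells lacking RORA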
# Target sequence (P35398 whole entry, looked up, the tested form may be a part): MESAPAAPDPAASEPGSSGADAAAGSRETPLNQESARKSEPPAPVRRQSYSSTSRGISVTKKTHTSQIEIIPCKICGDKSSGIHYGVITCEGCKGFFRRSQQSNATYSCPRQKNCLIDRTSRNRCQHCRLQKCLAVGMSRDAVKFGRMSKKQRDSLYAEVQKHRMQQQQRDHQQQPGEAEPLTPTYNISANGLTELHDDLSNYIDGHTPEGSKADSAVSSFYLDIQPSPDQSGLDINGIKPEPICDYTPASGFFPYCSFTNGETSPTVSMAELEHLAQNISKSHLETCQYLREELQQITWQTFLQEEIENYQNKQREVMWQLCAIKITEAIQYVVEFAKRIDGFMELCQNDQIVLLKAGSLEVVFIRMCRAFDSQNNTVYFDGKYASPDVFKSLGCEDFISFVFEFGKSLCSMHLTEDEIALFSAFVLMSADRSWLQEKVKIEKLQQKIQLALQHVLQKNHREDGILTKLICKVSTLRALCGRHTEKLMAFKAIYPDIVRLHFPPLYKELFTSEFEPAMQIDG
#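 Test system – CHO-K1 Gal4-RORA LBD luciferase reporter cells · Schedule – 20 h at 37 °C · Signal – luminescence from basal luciferase reporter expression · Measure – percent inhibition of basal reporter luminescence, control-normalized · Control set – -RORA mock-transfected DMSO wells 100%, +RORA DMSO wells 0%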
# * marks the source's active call; other numbers are inactive results.
SMILES,RORA inh
COc1cccc2c1C(=O)c1c(O)c3c(c(O)c1C2=O)C[C@@](O)(C(=O)CO)C[C@@H]3O[C@H]1C[C@H](N)[C@H](O)[C@H](C)O1,63*
CCN(CC)S(=O)(=O)c1ccc2c(c1)c(=O)c(C(=O)N1CCN(c3ccccc3)CC1)cn2C,0
CN(C)c1ccc(NC(=S)c2ccccn2)cc1,84*
Cn1c(SCC(N)=O)nnc1C1CCN(C(=O)NCc2ccccc2)CC1,-13
c1csc(CCNc2ncnc3sc4c(c23)CCC4)c1,72*
CCCCC(=O)Nc1ccc(C(=O)N2CCCC(C(=O)OCC)C2)cc1 (stereo not given),-3
CC1=CC(=C2C(=O)c3ccccc3C2=O)C=C(C)O1,-57
c1ccc(-c2cccc(-c3ccccn3)n2)nc1,64*
CCOc1ccccc1N(CC(=O)NCC1CCCO1)C(=O)CCC(=O)Nc1ccccn1 (stereo not given),-14
CCOc1ccc2nc(N3CCCC(C(=O)NCCCN4CCOCC4)C3)sc2c1 (stereo not given),2
O=c1cc(N2CCN(Cc3ccccc3)CC2)[nH]c(=O)n1Cc1ccc(F)cc1,15
COc1ccc(C)cc1-n1nnnc1SCc1nc2ccccc2s1,-50
O=C(CSc1nnc(COc2cccc3cccnc23)o1)N1CCc2ccccc21,59*
COc1cc(NC(=O)Cn2c(-c3cncs3)nc3ccccc32)cc(OC)c1OC,-4
CCc1ccc(S(=O)(=O)NCc2csc(C)n2)s1,-3
Cc1ccc(C)c(-n2c(Cc3cc(=O)[nH]c(=O)[nH]3)nnc2SCC(=O)NCC2CCCO2)c1 (stereo not given),-2
Cc1cc(NC(=O)CSc2ncnc3ccccc23)no1,-3
COc1ccc(/C=N\n2nnc3ccccc32)cc1,74*
Cn1c(NCc2ccccc2)nc2c1c(=O)n(Cc1ccc(Br)cc1)c(=O)n2C,7
CC(=O)c1c(N2CCN(Cc3ccc4c(c3)OCO4)CC2)nc(=S)n(-c2ccccc2)c1C,11
COC(=O)c1ccc(-c2nc(-c3cccs3)no2)cc1,52*
COc1ccc(-c2noc(CCCC(=O)O)n2)cc1,68*
FC(F)(F)c1cc(-c2ccccc2)nc(N2CCCCCC2)n1,6
Cc1ccccc1NC(=O)N1CCCC(c2nc(-c3ccc(C(C)C)cc3)no2)C1 (stereo not given),54*
CC(=O)Nc1ccccc1OCc1nnc(-c2cccs2)o1,10
SMILES,RORA inh
CCc1nnc(NC(=O)CSc2nnc(-c3ccoc3C)n2-c2ccc(C)cc2)s1,3
Cc1ccc(C)n1-c1ccc(N2CCOCC2)nc1,12
COc1ccc(S(=O)(=O)N2Cc3ccccc3CC2C(=O)Nc2ccc(O)cc2)cc1OC (stereo not given),-31
CCC(NC(=O)Nc1nnc(C(F)(F)F)s1)(C(F)(F)F)C(F)(F)F,94*
O=C(c1ccccc1)c1ccc(N2CCOCC2)c(F)c1,-74
CCCC(=O)Nc1ccc(C(=O)N2CCCC2)cc1,6
Cc1ccnc2nc(C(=O)N3CCN(S(=O)(=O)c4ccccc4)CC3)nn12,-14
Cc1csc(NC(=O)CNC(=O)OCc2ccccc2)n1,17
CCOC(=O)c1ccccc1NC(=O)CSc1nnnn1C1CCCCC1,-54
O=C(NCc1cccs1)c1noc2c1CCCC2,-55
N#Cc1c(NC(=O)COC(=O)C2CC3C=CC2C3)oc(-c2ccccc2)c1-c1ccccc1 (stereo not given),12
CCCNc1nc2c(c(=O)n(C)c(=O)n2C)n1CCc1ccccc1,17
CC(C)Oc1ccccc1-c1nc(SCC(=O)O)n[nH]1,4
COc1ccc(CNC(=O)CS(=O)Cc2nc(-c3ccc(C)cc3)oc2C)cc1 (stereo not given),0
O=C(CSc1nc2ccccc2c(=O)n1Cc1ccco1)c1ccc(F)cc1,-11
Cc1ccc(OCc2ccc(C(=O)N3CCOCC3)cc2)cc1C,-52
COC(=O)c1sc2nc(N3CCCCC3)c3c(c2c1N)CC(C)(C)N(C)C3,-1
CC(C)c1ccc(C(=O)CSc2ncn[nH]2)cc1,-53
c1ccc(Cn2c(-c3ccco3)nc3nc4ccccc4nc32)cc1,-75
Cc1ccc(NCc2nnc(SCC(=O)N3CCCc4ccccc43)o2)c(C)c1,7
CC1(C)OC(=O)N(c2cccnc2)C1(C)O (stereo not given),6
CCOc1ccc2nc(N3CCC(C(=O)N4CCN(c5ncccn5)CC4)CC3)sc2c1,-69
Cc1ccccc1NC(=O)N1CCCC(c2nc(-c3ccc(F)cc3)no2)C1 (stereo not given),7
Cc1cc(C)n(-c2c(F)c(F)c(CN3CCOCC3)c(F)c2F)n1,1
Cn1c(=O)c2nc(-c3ccccc3)oc2c2ccccc21,-6
SMILES,RORA inh
Cc1ccc(-c2cnc(NC(=O)CCC(=O)N3CCCCC3)n2C)cc1,77*
Cn1nnnc1Sc1nc(-c2cccnc2)nc2ccccc12,1
CCCCC(=O)NC(Nc1ccc(C)cn1)(C(=O)OCC)C(F)(F)F (stereo not given),22
CCOC(=O)Cc1cc(=O)n2[nH]c(C)c(-c3ccccc3)c2n1,-6
COC(=O)c1[nH]c2cc(C)ccc2c1NC(=O)CN1CCc2cc(OC)c(OC)cc2C1,12
COc1ccccc1C(=O)Nc1c2c(nn1-c1cccc(C)c1C)CS(=O)(=O)C2,20
CCOc1ccccc1C1CC(=O)Nc2cc(OC)c(OC)c(OC)c21 (stereo not given),6
CCc1c(C)nc2ncnn2c1NCCc1ccc(OC)cc1,75*
CCCn1c(-c2ccc(OC)cc2)nc2nc3ccccc3nc21,-4
O=C(Nc1nnc(C23CC4CC(CC(C4)C2)C3)s1)c1ccco1,-91
c1ccc2c(c1)ncn2CCC1CCCCC1,5
CCOC(=O)N1CCN(C(=O)c2cc(-c3ccc(OCC)cc3)nc3ccccc23)CC1,-136
C=CCn1c(C)cc(C(=O)COc2nncc3ccccc23)c1C,-80
O=C(O)c1cccc(COc2ccccc2Cl)c1,92*
COc1cccc(-c2nc(-c3ccccc3)no2)c1,-14
O=C(Nc1ccc2oc(=O)ccc2c1)c1ccco1,-27
Cc1nc2c(ccc3nc(NC(=O)c4ccc5c(c4)OCCO5)sc32)s1,8
O=C(CCCOc1ccccc1)Nc1ccc2c(c1)OCCO2,4
O=C(Nc1ncnc2c1ncn2C1OC(COC(=O)c2ccccc2)C(F)C1O)c1ccccc1 (stereo not given),8
COC(=O)c1ccc(NC(=O)Cn2nc(SC)n(N)c2=S)cc1,6
COc1cccc(OC)c1-c1nn2c(-c3ccccc3Cl)nnc2s1,14
COc1ccc(-n2nnc3c(SCC(=O)NCc4ccco4)ncnc32)cc1,3
CCOC(=O)C1=C(C)SC2=NS(=O)(=O)CCN21,4
CCN(CC)S(=O)(=O)c1ccc(NC(=O)c2ccccn2)cc1,-49
O=C(N1CCN(Cc2ccc3c(c2)OCO3)CC1)C12CC3CC(CC(C3)C1)C2,8
SMILES,RORA inh
N#Cc1c(NC(=O)CSc2nc(N)cc(=O)[nH]2)sc2c1CCCCCC2,52*
Cc1[nH]c2ccc(-c3nnc(SCC(=O)c4ccccc4F)o3)cc2c1C,-7
Cn1cccc1Cc1nnc(SCC(=O)Nc2ccc(F)cc2)n1CCc1ccccc1,-4
c1c2c(cc3sc(N4CCOCC4)nc13)OCCO2,69*
O=c1c2ccccc2cnn1-c1nc2ccccc2s1,90*
CNC(=O)CCc1nc(-c2ccc(C(C)(C)C)cc2)no1,89*
CCOC(=O)c1c(NC(=O)CSc2nnnn2C)sc(CC)c1C,-3
